{
  "source": "ChEMBL document CHEMBL3525903",
  "about": "(Drug Metab Dispos, 2013)",
  "key": {"[1]": {"tested_on": "P-glycoprotein", "experiment": "Permeability assessed as human P-glycoprotein-mediated active membrane transport by measuring basolateral to apical side expressed in pig LLC-PK1 cells by Transwell experiment/liquid scintillation counting", "assay_type": "ADME, cell-based", "conditions": "read-out: permeability; call rule not given here"}, "[2]": {"experiment": "Inhibition of human P-glycoprotein expressed in pig LLC-PK1 cells assessed as reduction of [3H]digoxin substrate transport by liquid scintillation counting", "assay_type": "ADME, cell-based", "in_short": "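P-gp-expressing and parental LLC-PK1 monolayers were grown on transwell inserts for 6–7 days to confluence and switched to serum-free M199 1 h before assay. [3H]digoxin was given apical-to-basal or basal-to-apical, with inhibitor in both chambers, at 37 °C, solvent ≤0.5%. Receiver samples were scintillation-counted and Papp taken from the linear phase. Results are % of control BtoA transport, mean ± S.D., n≥3.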"}, "[3]": {"experiment": "Inhibition of human P-glycoprotein expressed in pig LLC-PK1 cells assessed as reduction of [3H]digoxin substrate transport from basolateral to apical side by liquid scintillation counting", "assay_type": "ADME, cell-based"}, "[4]": {"target": "ATP-binding cassette sub-family C member 2 (Homo sapiens, UniProt Q92887)", "sequence (Q92887 whole entry)": "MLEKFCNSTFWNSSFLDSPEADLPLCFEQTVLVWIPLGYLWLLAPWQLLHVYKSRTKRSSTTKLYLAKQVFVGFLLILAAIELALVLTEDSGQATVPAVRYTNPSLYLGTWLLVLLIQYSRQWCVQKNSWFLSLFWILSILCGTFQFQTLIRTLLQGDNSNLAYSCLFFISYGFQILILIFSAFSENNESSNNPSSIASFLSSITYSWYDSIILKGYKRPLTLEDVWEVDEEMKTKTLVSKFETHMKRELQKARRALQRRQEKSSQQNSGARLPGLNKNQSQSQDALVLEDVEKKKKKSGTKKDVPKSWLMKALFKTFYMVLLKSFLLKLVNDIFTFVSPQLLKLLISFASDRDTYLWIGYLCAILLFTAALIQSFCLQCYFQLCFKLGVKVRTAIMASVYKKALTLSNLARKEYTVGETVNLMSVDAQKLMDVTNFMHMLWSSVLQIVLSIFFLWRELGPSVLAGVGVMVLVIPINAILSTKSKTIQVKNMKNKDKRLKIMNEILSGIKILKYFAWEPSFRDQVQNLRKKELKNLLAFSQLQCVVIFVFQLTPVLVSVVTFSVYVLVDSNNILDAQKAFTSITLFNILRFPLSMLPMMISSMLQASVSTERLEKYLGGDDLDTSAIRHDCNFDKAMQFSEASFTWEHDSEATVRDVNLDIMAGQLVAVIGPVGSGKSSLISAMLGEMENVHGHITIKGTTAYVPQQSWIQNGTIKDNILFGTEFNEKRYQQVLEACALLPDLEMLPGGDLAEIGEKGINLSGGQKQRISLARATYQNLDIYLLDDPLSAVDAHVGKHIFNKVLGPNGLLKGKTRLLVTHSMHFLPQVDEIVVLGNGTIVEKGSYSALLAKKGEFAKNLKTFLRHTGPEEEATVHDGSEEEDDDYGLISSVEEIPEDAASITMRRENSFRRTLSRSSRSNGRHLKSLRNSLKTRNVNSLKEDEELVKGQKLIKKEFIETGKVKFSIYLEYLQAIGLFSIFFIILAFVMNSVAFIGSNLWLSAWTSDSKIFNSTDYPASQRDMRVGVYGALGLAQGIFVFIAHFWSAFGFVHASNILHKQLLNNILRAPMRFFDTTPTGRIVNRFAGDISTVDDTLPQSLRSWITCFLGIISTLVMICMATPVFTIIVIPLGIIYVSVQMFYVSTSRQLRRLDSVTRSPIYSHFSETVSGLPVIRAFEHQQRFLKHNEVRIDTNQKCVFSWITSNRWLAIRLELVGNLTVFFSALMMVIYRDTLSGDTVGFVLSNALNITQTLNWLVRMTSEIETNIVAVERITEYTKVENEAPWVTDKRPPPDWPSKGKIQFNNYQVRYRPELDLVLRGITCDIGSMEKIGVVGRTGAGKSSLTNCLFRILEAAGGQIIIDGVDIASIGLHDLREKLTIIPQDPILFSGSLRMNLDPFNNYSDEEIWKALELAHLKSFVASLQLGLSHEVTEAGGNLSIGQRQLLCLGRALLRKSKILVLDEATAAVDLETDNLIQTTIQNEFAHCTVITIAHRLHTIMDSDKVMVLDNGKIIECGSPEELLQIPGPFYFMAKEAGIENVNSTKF", "experiment": "Inhibition of human MRP2 expressed in MDCK2 cells assessed as reduction of [3H]E217betaG substrate transport up to 100 uM by liquid scintillation counting", "assay_type": "ADME, cell-based", "conditions": "mdck-ii", "in_short": "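Membrane vesicles made from MDCKII cells expressing BCRP or MRP2, and from parental cells (1 μg/μL protein). Run in Tris-sucrose buffer, pH 7.4, with 10 mM MgCl2, creatine phosphokinase and ATP, or AMP as control. Substrates: 0.035 μM [3H]E-sul for BCRP, 2 min; 0.033 μM [3H]E217βG for MRP2, 5 min; both at 37 °C. Stopped ice-cold, filtered, and counted by scintillation.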"}, "[5]": {"experiment": "Protein binding in plasma (unknown origin)", "assay_type": "ADME, cell-free", "conditions": "read-out: PPB (converted)"}, "[6]": {"target": "T1, Solute carrier family 22 member 6 (Homo sapiens, UniProt Q4U2R8)", "T1 sequence (Q4U2R8 whole entry)": "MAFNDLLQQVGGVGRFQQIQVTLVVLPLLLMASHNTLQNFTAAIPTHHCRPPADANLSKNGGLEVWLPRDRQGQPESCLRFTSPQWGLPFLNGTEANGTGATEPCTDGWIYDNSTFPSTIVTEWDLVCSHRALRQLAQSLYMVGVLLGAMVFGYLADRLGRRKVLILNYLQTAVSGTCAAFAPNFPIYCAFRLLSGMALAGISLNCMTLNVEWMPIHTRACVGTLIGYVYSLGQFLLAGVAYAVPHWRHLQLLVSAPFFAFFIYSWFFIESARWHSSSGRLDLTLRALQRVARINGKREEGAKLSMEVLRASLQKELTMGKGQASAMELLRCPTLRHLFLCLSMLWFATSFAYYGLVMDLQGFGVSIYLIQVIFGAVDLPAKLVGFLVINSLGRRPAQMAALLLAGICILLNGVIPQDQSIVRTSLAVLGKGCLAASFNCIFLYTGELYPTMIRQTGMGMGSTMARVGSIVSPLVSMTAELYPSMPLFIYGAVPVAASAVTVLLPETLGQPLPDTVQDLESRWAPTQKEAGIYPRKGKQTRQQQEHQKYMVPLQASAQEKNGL", "experiment": "Inhibition of OAT1 (unknown origin) expressed in HEK293 cells assessed as reduction of [3H]PAH substrate uptake at 100 uM by liquid scintillation counting", "assay_type": "ADME, cell-based", "conditions": "hek293, 100 µM", "in_short": "(§1)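 HEK293 cells transiently transfected with OAT, OATP or OCT plasmid (FuGENE6; 24 h, then 24 h more with sodium butyrate), or stable OCTN1/OCTN2 lines; vector-transfected cells as control. Washed, preincubated 15–60 min at 37 °C in modified Krebs-Henseleit/25 mM HEPES buffer. Uptake of radiolabelled substrate, 100 µM inhibitor. Cells lysed in NaOH and counted by scintillation; counts normalised to medium radioactivity and Lowry protein; vector uptake subtracted.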"}, "[7]": {"target": "T2, Organic anion transporter 3 (Homo sapiens, UniProt Q8TCC7)", "T2 sequence (Q8TCC7 whole entry)": "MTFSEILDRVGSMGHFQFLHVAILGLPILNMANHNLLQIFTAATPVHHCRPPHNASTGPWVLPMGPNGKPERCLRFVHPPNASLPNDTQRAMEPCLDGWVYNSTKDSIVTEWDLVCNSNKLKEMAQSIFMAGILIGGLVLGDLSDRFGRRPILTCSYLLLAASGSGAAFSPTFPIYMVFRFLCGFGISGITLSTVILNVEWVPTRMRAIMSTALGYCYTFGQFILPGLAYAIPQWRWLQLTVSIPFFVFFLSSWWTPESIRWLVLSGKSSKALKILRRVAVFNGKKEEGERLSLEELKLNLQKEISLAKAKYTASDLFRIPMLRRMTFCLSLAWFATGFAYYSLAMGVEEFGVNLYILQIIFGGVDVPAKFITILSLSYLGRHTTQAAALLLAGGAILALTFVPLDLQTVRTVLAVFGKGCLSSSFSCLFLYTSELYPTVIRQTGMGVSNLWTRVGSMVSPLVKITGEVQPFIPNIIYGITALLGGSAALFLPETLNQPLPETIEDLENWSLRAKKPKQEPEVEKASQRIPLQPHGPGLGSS", "experiment": "Inhibition of OAT3 (unknown origin) expressed in HEK293 cells assessed as reduction of [3H]E-sul substrate uptake at 100 uM by liquid scintillation counting", "assay_type": "ADME, cell-based", "conditions": "hek293, 100 µM", "in_short": "as §1"}, "[8]": {"target": "T3, Solute carrier family 22 member 11 (Homo sapiens, UniProt Q9NSA0)", "T3 sequence (Q9NSA0 whole entry)": "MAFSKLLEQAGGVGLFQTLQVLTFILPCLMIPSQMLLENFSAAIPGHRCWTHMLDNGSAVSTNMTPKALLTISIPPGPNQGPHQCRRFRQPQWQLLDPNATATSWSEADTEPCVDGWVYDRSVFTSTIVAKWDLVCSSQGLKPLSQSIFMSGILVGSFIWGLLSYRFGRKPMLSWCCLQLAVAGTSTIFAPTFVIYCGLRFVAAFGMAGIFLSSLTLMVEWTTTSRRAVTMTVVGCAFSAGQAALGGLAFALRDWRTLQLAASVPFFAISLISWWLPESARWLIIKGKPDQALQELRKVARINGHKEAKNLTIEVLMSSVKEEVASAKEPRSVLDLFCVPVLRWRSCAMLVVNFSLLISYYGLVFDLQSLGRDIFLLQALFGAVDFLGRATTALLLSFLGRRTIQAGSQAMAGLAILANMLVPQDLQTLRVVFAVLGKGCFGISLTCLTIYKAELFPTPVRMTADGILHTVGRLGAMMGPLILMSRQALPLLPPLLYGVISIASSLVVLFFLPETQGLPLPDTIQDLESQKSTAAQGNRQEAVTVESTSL", "experiment": "Inhibition of OAT4 (unknown origin) expressed in HEK293 cells assessed as reduction of [3H]E-sul substrate uptake at 100 uM by liquid scintillation counting", "assay_type": "ADME, cell-based", "conditions": "hek293, 100 µM", "in_short": "as §1"}},
  "data": [
    {"molecule": "CC#CCn1c(N2CCC[C@@H](N)C2)nc2c1c(=O)n(Cc1nc(C)c3ccccc3n1)c(=O)n2C", "note": "[LINAGLIPTIN]", "values": [
      {"measurement": "Papp B→A", "setting": "[1]", "result": 27.4, "unit": "×10⁻⁶ cm/s"},
      {"measurement": "inhibition (INH)", "setting": "[2]", "result": "Dose-dependent effect"},
      {"measurement": "IC50", "setting": "[3]", "result": 66.1, "unit": "µM"},
      {"measurement": "inhibition (INH)", "setting": "[4]", "result": "Not Active"},
      {"measurement": "fraction unbound", "setting": "[5]", "result": 0.2},
      {"measurement": "inhibition (INH)", "setting": "[6]", "result": 1.07, "unit": "%"},
      {"measurement": "inhibition (INH)", "setting": "[7]", "result": 0, "unit": "%"},
      {"measurement": "inhibition (INH)", "setting": "[8]", "result": 0, "unit": "%"}
    ]}
  ]
}
